Activity calls are given as the source filed them. No cut-off for these calls is given here.
How the values were obtained:
[1] = biological target: DNA topoisomerase 2-alpha (Homo sapiens) (UniProt P11388); test: Inhibition of human DNA topoisomerase 2-mediated decatenation of catenated kinetoplast DNA at 5 uM after 1 hr by agarose gel electrophoresis
In short: (§1)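 0.2 μg catenated kinetoplast DNA incubated 1 h at 37 °C with compound in 50 mM Tris-Cl pH 8.0, 150 mM NaCl, 10 mM MgCl2, 5 mM ATP, 0.5 mM DTT, 30 μg/mL BSA. Doxorubicin 5 μM as positive control. Stopped with SDS/proteinase K, 30 min at 37 °C. Run on 1% agarose (55 V, 2 h), stained with ethidium bromide.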

HeLa = test: Cytotoxicity against human HeLa cells after 72 hrs by MTT assay; type: functional
In short: (§2)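 Cells plated 24 h in 96-well plates at 10,000–40,000 cells/mL depending on line. U373 grown in MEM, other lines in RPMI, both with 5% heat-inactivated FCS. Cells exposed to compounds (or none, control) for 72 h. MTT reduction to formazan read at 570 nm against 630 nm reference. Sextuplicate per condition.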

Jurkat = test: Cytotoxicity against human Jurkat cells after 72 hrs by MTT assay; type: functional; in short: as §2
MCF7 = test: Cytotoxicity against human MCF7 cells after 72 hrs by MTT assay; type: functional; details: MCF7, 72 h; in short: as §2
A549 = test: Cytotoxicity against human A549 cells after 72 hrs by MTT assay; type: functional; details: A549, 72 h; in short: as §2
LoVo = test: Cytotoxicity against human LoVo cells after 72 hrs by MTT assay; type: functional; in short: as §2
[2] = Cytotoxicity against human U373 cells after 72 hrs by MTT assay; type: functional, U-373MG ATCC; details: U373 MG; in short: as §2
SK-MEL = test: Cytotoxicity against human SK-MEL cells after 72 hrs by MTT assay; type: functional; in short: as §2
PC-3 = test: Cytotoxicity against human PC3 cells after 72 hrs by MTT assay; type: functional; details: PC-3, 72 h; in short: as §2
U-373MG ATCC = test: Cytostatic activity against human U373 cells assessed as morphological changes after 72 hrs by phase contrast microscopy; type: functional, cell-based
[3] = biological target: T1, DNA topoisomerase 1 (Homo sapiens) (UniProt P11387); test: Inhibition of human DNA topoisomerase 1-mediated relaxation of supercoiled pGEM1 plasmid DNA at 250 uM after 30 mins by agarose gel electrophoresis
T1 sequence (whole entry): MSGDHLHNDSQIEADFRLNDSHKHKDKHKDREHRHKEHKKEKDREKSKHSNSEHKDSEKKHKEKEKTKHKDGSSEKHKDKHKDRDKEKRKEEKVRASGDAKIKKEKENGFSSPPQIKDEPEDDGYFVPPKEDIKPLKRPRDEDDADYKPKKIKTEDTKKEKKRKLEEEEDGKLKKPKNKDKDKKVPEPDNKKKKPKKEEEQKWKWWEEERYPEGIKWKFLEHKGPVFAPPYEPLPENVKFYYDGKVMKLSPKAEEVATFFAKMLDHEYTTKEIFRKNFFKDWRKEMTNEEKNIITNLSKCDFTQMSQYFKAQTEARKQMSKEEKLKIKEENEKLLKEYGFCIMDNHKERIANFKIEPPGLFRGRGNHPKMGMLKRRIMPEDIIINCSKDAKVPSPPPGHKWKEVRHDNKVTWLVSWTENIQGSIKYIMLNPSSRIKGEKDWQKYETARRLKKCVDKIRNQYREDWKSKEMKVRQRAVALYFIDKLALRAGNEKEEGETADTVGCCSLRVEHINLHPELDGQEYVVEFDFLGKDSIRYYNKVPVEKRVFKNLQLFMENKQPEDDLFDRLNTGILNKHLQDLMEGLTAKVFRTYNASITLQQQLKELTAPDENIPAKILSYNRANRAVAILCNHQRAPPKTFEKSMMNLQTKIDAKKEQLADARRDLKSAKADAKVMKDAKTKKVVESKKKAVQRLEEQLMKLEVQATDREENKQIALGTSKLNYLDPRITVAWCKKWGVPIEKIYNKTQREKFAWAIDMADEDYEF
In short: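 Enzyme source: nuclear extract of MCF-7 cells (0.1 μL). 250 ng supercoiled pGEM1 plasmid incubated 30 min at 37 °C with compound (10–250 μM) in 10 mM Tris pH 7.9, 100 mM KCl, 10 mM MgCl2, 0.5 mM DTT, 0.5 mM EDTA, 0.03 mg/mL BSA. Camptothecin 100 μM as positive control. Stopped with SDS/proteinase K, 30 min at 37 °C. Run on 1% agarose, stained with ethidium bromide.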

[4] = biological target: T1, DNA topoisomerase 1 (Homo sapiens); test: Effect on human DNA topoisomerase 1-mediated supercoiled pGEM1 plasmid DNA cleavage complex stabilization at up to 100 uM by agarose gel electrophoresis
[5] = biological target: DNA topoisomerase 2-alpha (Homo sapiens) (UniProt P11388); test: Inhibition of human DNA topoisomerase 2-mediated decatenation of catenated kinetoplast DNA at 1 uM after 1 hr by agarose gel electrophoresis; in short: as §1

DNA topoisomerase 2-alpha (Homo sapiens), sequence (P11388 whole entry): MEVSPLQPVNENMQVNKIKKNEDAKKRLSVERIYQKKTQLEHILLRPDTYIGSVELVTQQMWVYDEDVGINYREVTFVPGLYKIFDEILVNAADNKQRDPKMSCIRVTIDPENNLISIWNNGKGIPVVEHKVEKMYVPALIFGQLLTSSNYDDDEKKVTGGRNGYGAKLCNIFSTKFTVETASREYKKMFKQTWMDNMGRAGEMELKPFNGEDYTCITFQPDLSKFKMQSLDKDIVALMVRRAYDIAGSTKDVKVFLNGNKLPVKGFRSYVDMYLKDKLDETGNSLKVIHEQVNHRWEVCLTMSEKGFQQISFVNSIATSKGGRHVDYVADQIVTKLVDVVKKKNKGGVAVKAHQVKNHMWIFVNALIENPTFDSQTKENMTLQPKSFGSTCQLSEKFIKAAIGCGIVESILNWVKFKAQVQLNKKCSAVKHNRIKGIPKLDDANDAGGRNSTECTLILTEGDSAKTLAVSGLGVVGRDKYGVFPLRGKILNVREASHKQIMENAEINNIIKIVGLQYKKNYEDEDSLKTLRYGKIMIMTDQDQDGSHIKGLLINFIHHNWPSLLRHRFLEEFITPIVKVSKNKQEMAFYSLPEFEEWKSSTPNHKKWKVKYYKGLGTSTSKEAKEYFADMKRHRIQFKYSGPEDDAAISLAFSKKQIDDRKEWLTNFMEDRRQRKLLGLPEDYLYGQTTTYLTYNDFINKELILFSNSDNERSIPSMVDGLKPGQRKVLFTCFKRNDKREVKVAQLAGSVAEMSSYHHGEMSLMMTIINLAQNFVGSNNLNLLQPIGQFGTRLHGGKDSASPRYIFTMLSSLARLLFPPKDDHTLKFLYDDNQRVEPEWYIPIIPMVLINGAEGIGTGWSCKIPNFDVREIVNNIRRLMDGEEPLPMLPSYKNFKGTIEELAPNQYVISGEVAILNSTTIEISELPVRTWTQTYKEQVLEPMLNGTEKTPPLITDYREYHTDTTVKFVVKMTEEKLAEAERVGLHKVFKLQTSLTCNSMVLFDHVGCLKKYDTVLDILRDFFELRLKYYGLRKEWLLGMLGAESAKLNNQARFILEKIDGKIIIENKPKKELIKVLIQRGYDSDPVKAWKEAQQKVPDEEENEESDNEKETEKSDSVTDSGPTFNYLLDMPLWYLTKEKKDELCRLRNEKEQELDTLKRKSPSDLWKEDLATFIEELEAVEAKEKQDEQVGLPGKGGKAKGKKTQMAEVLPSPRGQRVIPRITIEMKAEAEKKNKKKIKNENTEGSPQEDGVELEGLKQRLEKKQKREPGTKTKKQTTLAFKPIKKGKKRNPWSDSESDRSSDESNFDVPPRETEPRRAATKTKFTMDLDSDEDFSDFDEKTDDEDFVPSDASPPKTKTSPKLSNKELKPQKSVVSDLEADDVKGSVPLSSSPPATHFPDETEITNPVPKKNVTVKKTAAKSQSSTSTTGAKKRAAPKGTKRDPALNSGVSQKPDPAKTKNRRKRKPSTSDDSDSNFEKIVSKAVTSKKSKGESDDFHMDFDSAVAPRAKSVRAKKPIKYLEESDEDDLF

inhibition [1] | inhibition [3] | Activity [4] | inhibition [5] | Structure (SMILES) | GI50 (HeLa) [nM] | GI50 (Jurkat) [nM] | GI50 (MCF7) [nM] | GI50 (A549) [nM] | GI50 (LoVo) [nM] | GI50 [2] [nM] | GI50 (SK-MEL) [nM] | GI50 (PC-3) [nM] | Activity (U-373MG ATCC)
Active |  |  |  | COc1cccc2c1C(=O)c1c(O)c3c(c(O)c1C2=O)C[C@@](O)(C(=O)CO)C[C@@H]3O[C@H]1C[C@H](N)[C@H](O)[C@H](C)O1 |  |  |  |  |  |  |  |  | 
 | Active | inactive |  | CSc1ccc(C2C3=C(Nc4[nH]c(=O)[nH]c(=O)c42)c2ccccc2C3=O)cc1 (configuration not stated) | 370 | 190 | 360 | 470 | 490 | 100 | 1800 | 400 | Active
Active |  | inactive | Active | Cc1ccc(-c2c3c(nc4[nH]c(=O)[nH]c(=O)c24)-c2ccccc2C3=O)cc1C | 190 | 170 | 190 | 140 | 330 | 500 | 450 | 480 | Active
Active | Active | inactive | Active | CSc1ccc(-c2c3c(nc4[nH]c(=O)[nH]c(=O)c24)-c2ccccc2C3=O)cc1 | 170 | 50 | 450 | 610 | 290 | 100 | 230 | 190 | Active
